High-throughput results deposited in PubChem by several laboratories.
Many of the other results were omitted from the sample, so hits are more common in it than they were.
Diaph act CS – activates diaphorase or chemically reduces, flagging diaphorase assay artifacts; 190,000 compounds, 0.005% hits; Diaphorase/resazurin coupled assay, resorufin fluorescence, 16 min; active compounds read high; 1 = vehicle wells, 0 = NADH-free wells; activation factor at 20 µM;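 active means diaphorase activity raised at least twofold by the compound at 20 µM; inactive means activation factor below 2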
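Material: bacterial diaphorase enzyme (C. kluyveri); amount: enzyme 0.07 U/mL final; reagent: NADH substrate 0.114 mM plus resazurin dye 0.1 mM, final; doses: single compound dose of 20 µM, 1% DMSO final; timing: 16 min enzyme reaction, ambient temperature; measured by: fluorescence of resorufin, 544 nm excitation, 590 nm emission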
Diaphorase inh – inhibits diaphorase or chemically oxidizes, flagging diaphorase assay artifacts. diaphorase resazurin-to-resorufin fluorescence, NADH, 16 min; bacterial (C. kluyveri) enzyme, not human. 190,000 compounds, 0.69% hits. inhibition, % at 20 µM;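 active means primary screen inhibition at 20 µM above a set limit, cut at about 50% in these data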;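 further: plate controls were DMSO with full reaction for no effect and wells lacking NADH for full effect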
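Assay system – diaphorase enzyme from Clostridium kluyveri · Amount – diaphorase 0.14 U/mL (working solution) · Times – reaction incubation of 16 min at room temperature · Controls – No-NADH positive control and DMSO neutral control · Signal – resorufin fluorescence 544/590 nm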
G6PDH CS – counter-screen for G6PDH assay hits: L. mesenteroides G6PDH inhibition. inhibition, % at 5 µM. AID 1020. Purified L. mesenteroides G6PDH, diaphorase/resazurin coupled fluorescence, 45 min. 200,000 compounds, 0.12% hits
PfG6PD inh – PfG6PD (Plasmodium falciparum) enzyme inhibition. inhibition, % at 20 µM. AID 504690. PfGluPho enzyme, NADPH resazurin-diaphorase fluorescence. 350,000 compounds, 0.78% hits;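 active means inhibition reaching at least a set limit at 20 µM in the primary screen, cut at about 59% in these data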;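 further: 0% = DMSO wells with substrate and 100% = DMSO wells lacking glucose-6-phosphate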
L major viab – inhibitors of Leishmania major promastigote growth | inhibition, % at 10 µM | 200,000 compounds, 9% hits | Leishmania major promastigotes, resazurin fluorescence viability;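 further: promastigotes grown with compound for 44 hours at 28 °C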
DTT redox prof – compounds producing H2O2 with reducing agent – biochemical, NIH compound library profiling, artefact control for MLSCN library redox annotation, primary screen | DTT-dependent redox cycling H2O2, phenol red/HRP absorbance; 100% = 100 µM peroxide control, 0% = buffer | activation, % at 10 µM | 200,000 compounds, 0.03% hits | AID 878;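 active means activation of at least 50% relative to the plate's high and low controls in the primary single-dose screen; inactive means activation below 50%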;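 further: compound incubated with DTT at 0.8 mM final as the reducing agent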
* = called active by the depositor; · = no result given. Unless noted, no stated cut-off is given here; in the data, active means inhibition above about 50%; inactive means the rest.

SMILES | Diaph act CS | Diaphorase inh | G6PDH CS | PfG6PD inh | L major viab | DTT redox prof
N#CCc1ccnc2ccccc12 | · | · | · | -7.1 | · | ·
CN(C)CCCN(C(=O)/C=C/c1cccs1)c1nc2c(F)cccc2s1 | 1.1 | -14.0 | -8.1 | -4.8 | 97.4* | -0.8
COc1ccc(C2C3=C(Nc4ncnn42)c2ccccc2CC3)cc1OC (stereo not given) | 0.9 | 7.1 | 30.2 | · | 2.9 | -0.5
CC(C)Cc1ccc(S(=O)(=O)NCC2CCCO2)cc1 (stereo not given) | · | · | · | 4.0 | · | ·
CCCCN(C)S(=O)(=O)c1ccc(C(=O)Nc2nnc(-c3cccs3)o2)cc1 | 0.9 | 6.3 | 6.4 | · | 99.3* | -6.4
Nc1nnc(SCC(=O)Nc2sc3c(c2C(=O)c2ccccc2)CCCC3)s1 | 0.8 | 22.6 | -7.6 | 27.6 | 56.8* | 0.2
COc1ccc(Nc2ccnc(Nc3ccc(OC)cc3)n2)cc1 | 0.9 | 5.4 | 7.5 | 15.7 | 100.4* | 0.0
Cc1ccc(Nc2ccc([N+](=O)[O-])nc2[N+](=O)[O-])cc1 | 0.8 | 19.1 | -17.2 | 1.4 | 69.8* | -6.0
Cc1ccc(C(=O)c2cn[nH]c2-c2cc(Cl)ccc2O)cc1 | 1 | 2.7 | 9.5 | 18.6 | 98.4* | -1.4
COC(=O)Cc1cc(OC)c(OC)cc1S(=O)(=O)N(C)C | 1 | -3.1 | 6.6 | -2.2 | -1.7 | -1.0
COc1ccc(NC(=O)CSc2nc3c(c(-c4cccs4)c2C#N)CN(C)CC3)cc1OC | 0.4 | 56.7* | 14.2 | 42.8 | -1.9 | 2.2
COc1ccc(OCC(O)CNC2CCCC2)cc1 (stereo not given) | · | · | · | 1.7 | · | ·
COc1ccc(C)cc1NC(=O)CCNC(=O)Cn1ccc2ccccc2c1=O | · | · | · | -6.6 | · | ·
N#C/C(=C\c1ccc(N2CCCCC2)c([N+](=O)[O-])c1)c1nn(-c2ccccc2)c(N)c1C#N | 0.8 | 20.3 | -20.9 | -8.4 | 98.8* | 0.8
CC(Oc1cc(-c2ccccc2)cc2ccccc12)C(=O)N1CCOCC1 (stereo not given) | 0.9 | 7.9 | 5.2 | 21.2 | 18.8 | 0.5
CCCCCCCC(=O)N/N=C(\C)c1cccnc1 | 0.8 | 17.0 | 7.4 | 4.3 | -1.4 | 0.0
Cc1ccc(CSC(Nc2ccc(F)cc2)=C(C#N)C#N)cc1 | 0.7 | 30.8 | 5.6 | -35.9 | 57.9* | -0.2
Cc1ccc2c(Cl)cc(Cl)c(OCC(=O)Nc3ccc(C)c(S(=O)(=O)N(C)C)c3)c2n1 | 0.8 | 19.1 | -15.7 | · | 68.4* | 1.0
CCOC(=O)CSc1nnc2n1C(C)(C)Cc1ccccc1-2 | 1 | -4.5 | 12.1 | -118.5 | -6.7 | 16.5
CNS(=O)(=O)c1ccc(CNC[C@H]2O[C@@H](n3ccc(N)nc3=O)[C@H](O)[C@@H]2O)cc1 | · | · | · | 5.2 | · | ·
Cc1ncn(-c2ccc(C(=O)Oc3ccccc3)cn2)n1 | 0.9 | 7.8 | 1.5 | -12.3 | -8.2 | -1.8
O=C1NC(Cc2ccc(O)cc2)c2nc3cc(F)ccc3c(=O)n2-c2cc3ccccc3cc21 (stereo not given) | · | · | · | -3.9 | · | ·
COc1ccc(Cl)cc1NC(=O)CCN1C(=O)C2C3C=CC(C4CC34)C2C1=O (stereo not given) | · | · | · | 1.8 | · | ·
CSc1ccccc1OCc1cc(C(=O)NCCC2=CCCCC2)no1 | · | · | · | -11.4 | · | ·
COc1ccc(/C=N/OCC(=O)NC(c2ccccc2)c2ccccc2)cc1OC | 0.8 | 17.4 | 8.5 | -8.1 | 100.4* | 0.3
SMILES | Diaph act CS | Diaphorase inh | G6PDH CS | PfG6PD inh | L major viab | DTT redox prof
Cc1ccn2c(NC3CCCC3)c(-c3ccncc3)nc2c1 | 0.9 | 14.7 | 7.3 | -8.4 | 88.9* | -0.6
Cc1ccc(CNC(=O)Cn2cnc(S(=O)(=O)N3CCC(C)CC3)c2)o1 | · | · | · | -0.9 | · | ·
CCN(CC)C(C(=O)NC1CCCCC1)c1ccc(C)cc1 (stereo not given) | 1.1 | -14.7 | 4.2 | -13.5 | 13.3 | -1.1
COc1ccc(O)c(/C=N/NC(=S)Nc2cccc(S(=O)(=O)N(C)C)c2)c1 | 1 | 4.7 | -11.3 | -7.6 | 99.4* | -0.4
COc1ccc(CC(=O)OCC(=O)NCCc2ccccc2)cc1OC | 0.9 | 9.5 | -0.2 | 9.9 | -5.3 | 0.6
O=C1CN(C(=O)CN2CCOCC2)C(c2ccccc2)c2cc(Br)ccc2N1 (stereo not given) | 0.9 | 10.7 | 5.6 | 14.4 | -0.1 | 0.2
CS(=O)(=O)N(CC(=O)Nc1ccccc1Sc1ccccc1)c1ccc(F)cc1 | 0.7 | 25.5 | -0.1 | 2.0 | 75.7* | -0.8
O=C(NCCN1CCOCC1)c1ccc(CSCc2cccc(Cl)c2)o1 | 1.2 | -17.7 | 4.6 | -8.1 | 1.0 | -1.1
Cc1ccc(C(=O)CN2C(=O)c3ccccc3S2(=O)=O)cc1 | · | · | · | 0.1 | · | ·
COc1ccc(N(CCCN2C(=O)c3cccc4cccc(c34)C2=O)C(=O)c2cccs2)cc1 | 0.3 | 66.6* | 5.5 | 14.5 | 6.3 | 1.8
CC(C)Cc1nc(C(N)=O)c2[nH]c(=O)n(-c3ccc(F)cc3)c2n1 | 0.9 | 10.3 | 6.3 | 11.0 | 7.5 | -0.7
Cc1nnc(SCC(=O)Nc2sc3c(c2C(N)=O)CCC(C)C3)[nH]c1=O (stereo not given) | · | · | · | 3.6 | · | ·
CCOC(=O)c1c(C)n(C)c2ccc(O)c(CN3CCC(C)CC3)c12 | 0.7 | 26.6 | -50.5 | 5.7 | 61.3* | 3.2
Cc1cc(Br)c(NC(=O)COC(=O)CSc2nnc(-c3ccc(Cl)cc3)o2)c(Br)c1 | 0.9 | 10.5 | -1.8 | 2.4 | 52.3* | ·
CCOC(=O)C1(CCOc2ccccc2)CCN(Cc2ccc(CO)o2)CC1 | 0.9 | 10.2 | 11.8 | -0.6 | 61.7* | -0.5
CCc1ccc2[nH]c(=O)c(CN(Cc3ccccc3OC)Cc3nnnn3Cc3ccco3)cc2c1 | 0.8 | 19.7 | -57.1 | 17.1 | 99.0* | 2.6
COC(=O)c1sc2nc(-c3ccccc3)nc(N3CCN(C)CC3)c2c1C | 1.1 | -8.9 | 4.9 | 0.1 | 54.9* | -0.5
O=C(CN1C(=O)NC2(CCCC2)C1=O)Nc1nc2ccccc2[nH]1 | · | · | · | 6.7 | · | ·
CN1CCN(c2nc(-c3ccc(Cl)s3)cs2)CC1 | 0.9 | 11.7 | 1.3 | 21.0 | 85.4* | -0.3
Clc1ccc(-c2csc(N3CCCCCC3)n2)cc1 | · | · | · | 2.6 | · | ·
COC(CN(C)C(C(=O)NC1CCCCC1)c1ccccc1)OC (stereo not given) | 0.9 | 14.0 | 2.0 | 8.9 | -6.3 | -0.8
COC(=O)c1sccc1NC(=O)Cn1cnc2c1c(=O)n(C)c(=O)n2C | 0.9 | 6.1 | 10.2 | -2.4 | -0.9 | 1.2
CN1CCN(C2=C(NS(=O)(=O)c3cccs3)C(=O)c3ccccc3C2=O)CC1 | · | · | · | 13.9 | · | ·
